Test results as given in ChEMBL document CHEMBL4428081, “Selective AKR1C3 Inhibitors Potentiate Chemotherapeutic Activity in Multiple Acute Myeloid Leukemia (AML) Cell Lines” (ACS Med Chem Lett, 2016).
Calls of active or inactive are those of the source. The rule behind the calls is not given here.

Legend:
[1] = target: T1, Aldo-keto reductase family 1 member C3 (Homo sapiens) (UniProt P42330); test: Inhibition of AKR1C3 in human KG1a cells assessed as potentiation of etoposide-induced cytotoxicity by measuring reduction in cell viability at 0.1 uM coincubated with etoposide at 1 uM after 72 hrs by MTS assay; type: cell-based
T1 sequence (whole entry): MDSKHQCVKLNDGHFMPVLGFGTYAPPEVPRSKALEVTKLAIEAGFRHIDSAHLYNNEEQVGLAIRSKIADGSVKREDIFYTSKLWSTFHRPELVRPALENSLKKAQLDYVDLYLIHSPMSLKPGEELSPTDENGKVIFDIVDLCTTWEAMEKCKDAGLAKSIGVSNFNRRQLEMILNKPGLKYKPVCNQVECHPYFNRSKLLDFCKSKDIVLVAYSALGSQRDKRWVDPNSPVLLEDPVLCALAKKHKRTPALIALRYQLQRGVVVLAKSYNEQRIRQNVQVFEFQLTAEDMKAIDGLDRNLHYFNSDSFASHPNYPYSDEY
Procedure, shortened: (§1)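 HL-60 or KG1a cells were coincubated with inhibitor and etoposide for 72 h, then cell viability was read. Values are mean ± SD (n = 6). Treatments were compared with control by two-tailed t test.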

[2] = target: T1, Aldo-keto reductase family 1 member C3 (Homo sapiens); test: Inhibition of AKR1C3 in human HL60 cells assessed as potentiation of etoposide-induced cytotoxicity by measuring reduction in cell viability pre-treated with 0.1 to 1 uM compound for 24 hrs followed by 1 uM etoposide exposure for additional 72 hrs by MTS assay; type: cell-based
[3] = target: T1, Aldo-keto reductase family 1 member C3 (Homo sapiens); test: Inhibition of AKR1C3 in human HL60 cells assessed as potentiation of etoposide-induced cytotoxicity by measuring reduction in cell viability at 0.1 uM coincubated with etoposide at 0.5 uM after 72 hrs by MTS assay (reference value: 20%); type: cell-based; procedure, shortened: as §1
HL-60 [4] = test: Cytotoxicity against human HL60 cells assessed as reduction in cell viability at 0.1 to 1 uM at 72 hrs by MTS assay; type: functional
Procedure, shortened: (§2)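 HL-60 human acute promyelocytic leukemia cells exposed to AKR1C3 inhibitor alone, with no chemotherapeutic, over a range up to 100 μM. Lower working range was 0.1–1 μM. Read-out was cell viability relative to untreated control.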

HL-60 [5] = test: Downregulation of AKR1C3 expression in human HL60 cells at 1 to 10 uM after 72 hrs by Western blot analysis; type: functional, cell-based
Procedure, shortened: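 KG1a and HL-60 cells were incubated with inhibitor at 1, 5 and 10 μM. AKR1C3 expression levels were determined after 48 h and 72 h incubation.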

KG-1a [6] = test: Cytotoxicity against human KG1a cells expressing AKR1C3 assessed as reduction in cell viability at 1 uM at 72 hrs by MTS assay; type: functional
[7] = target: T1, Aldo-keto reductase family 1 member C3 (Homo sapiens); test: Inhibition of AKR1C3 in human HL60 cells assessed as potentiation of etoposide-induced cytotoxicity by measuring reduction in cell viability at 0.1 uM coincubated with etoposide at 1 uM after 72 hrs by MTS assay (reference value: 40%); type: cell-based; procedure, shortened: as §1
HL-60 [8] = test: Cytotoxicity against human HL60 cells assessed as reduction in cell viability at 50 uM at 72 hrs by MTS assay; type: functional, cell-based; procedure, shortened: as §2
[9] = target: Aldo-keto reductase family 1 member C2 (Homo sapiens, UniProt P52895); test: Inhibition of recombinant AKR1C2 (unknown origin) assessed as reduction in S-tetralol catalyzed oxidation in presence of NADPH by fluorescence assay
Homo sapiens = species: Homo sapiens; test: Selectivity ratio of IC50 for recombinant AKR1C2 (unknown origin) to IC50 for recombinant AKR1C3 (unknown origin)
[10] = target: Aldo-keto reductase family 1 member C3 (Homo sapiens, UniProt P42330); test: Inhibition of recombinant N-terminal His-tagged AKR1C3 (unknown origin) assessed as rate of change of pyridine nucleotide absorbance in presence of NADPH
HL-60 [11] = test: Cytotoxicity against human HL60 cells assessed as reduction in cell viability up to 100 uM at 72 hrs by MTS assay; type: functional, cell-based; procedure, shortened: as §2
KG-1a [12] = test: Cytotoxicity against human KG1a cells expressing AKR1C3 assessed as reduction in cell viability at >25 uM at 72 hrs by MTS assay; type: functional, cell-based

Sequence of Aldo-keto reductase family 1 member C2 (P52895 whole entry): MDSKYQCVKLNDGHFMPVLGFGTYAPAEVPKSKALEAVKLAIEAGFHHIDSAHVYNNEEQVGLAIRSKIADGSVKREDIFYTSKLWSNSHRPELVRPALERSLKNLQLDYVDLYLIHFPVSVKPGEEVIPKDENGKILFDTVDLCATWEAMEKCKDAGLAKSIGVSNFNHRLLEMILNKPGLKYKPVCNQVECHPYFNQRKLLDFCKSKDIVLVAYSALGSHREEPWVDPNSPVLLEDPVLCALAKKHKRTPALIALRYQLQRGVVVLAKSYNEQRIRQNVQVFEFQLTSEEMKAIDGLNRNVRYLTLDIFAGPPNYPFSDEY

| IC50 [9] | Ratio IC50 (Homo sapiens) | IC50 [10] | SMILES | Activity [1] | Activity [2] | Activity [3] | Activity (HL-60 [4]) | Activity (HL-60 [5]) | Activity (KG-1a [6]) | Activity [7] | Activity (HL-60 [8]) | Activity (HL-60 [11]) | Activity (KG-1a [12]) |
| --- | --- | --- | --- | --- | --- | --- | --- | --- | --- | --- | --- | --- | --- |
| – | – | – | CC(C)=CCc1ccc(/C=C/C(=O)O)cc1NC(=O)CCc1ccccc1 | 40% | 80 to 95% | 45% | 8% | Active | 20% | 52% | Active | – | – |
| 3.98 µM | 0.66 | 2.51 µM | CC(=O)O[C@]1(C(C)=O)CC[C@H]2[C@@H]3C[C@H](C)C4=CC(=O)CC[C@]4(C)[C@H]3CC[C@@]21C [MEDROXYPROGESTERONE ACETATE] | – | – | – | – | – | – | – | – | – | – |
| – | – | – | CC(C)=CCc1ccc(/C=C/C(=O)O)cc1OC(=O)CCc1ccccc1 | 54% | 80 to 95% | – | – | – | – | 80% | – | inactive | Active |
